Activity calls are given as the source filed them. No cut-off for these calls is given here.
Key:
Rattus norvegicus [1] = test: Delta BP refers to oral hypotensive activity of compound which is evaluated at 4 hr and 24 hr in restrained, normotensive conscious rats at a dose of 50 mg/kg; format: functional, organism-based; parameters: dose 50 mg/kg
How it was run: (§1)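 Female Sprague-Dawley rats, normotensive, restrained in a towel. Blood pressure was read directly via chronic indwelling aortic cannulas exteriorized at the nape, before and 4 and 24 h after an oral dose suspended in carboxymethylcellulose (10 mL/kg). Values from two animals were averaged at each time; a mean change of at least 5 mmHg was taken as significant (p < 0.05).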

Rattus norvegicus [2] = test: Delta BP refers to oral hypotensive activity of compound which is evaluated at 4 hr and 24 hr in restrained, normotensive conscious rats at a dose of 50 mg/kg; -15/-3; format: functional; how it was run: as §1
Rattus norvegicus [3] = test: Delta BP refers to oral hypotensive activity of compound which is evaluated at 4 hr and 24 hr in restrained, normotensive conscious rats at a dose of 50 mg/kg; -8/-1; format: functional; how it was run: as §1
Rattus norvegicus [4] = test: Delta BP refers to oral hypotensive activity of compound which is evaluated at 4 hr and 24 hr in restrained, normotensive conscious rats at a dose of 50 mg/kg; -16/-26; format: functional; how it was run: as §1
Rattus norvegicus [5] = test: Delta BP refers to oral hypotensive activity of compound which is evaluated at 4 hr and 24 hr in restrained, normotensive conscious rats at a dose of 50 mg/kg; -4/-10; format: functional; how it was run: as §1
Rattus norvegicus [6] = test: Delta BP refers to oral hypotensive activity of compound which is evaluated at 4 hr and 24 hr in restrained, normotensive conscious rats at a dose of 50 mg/kg; -2/2; format: functional; how it was run: as §1
Rattus norvegicus [7] = test: Delta BP refers to oral hypotensive activity of compound which is evaluated at 4 hr and 24 hr in restrained, normotensive conscious rats at a dose of 50 mg/kg; -26/-21; format: functional; how it was run: as §1
Rattus norvegicus [8] = test: Delta BP refers to oral hypotensive activity of compound which is evaluated at 4 hr and 24 hr in restrained, normotensive conscious rats at a dose of 15 mg/kg; -24/-5; format: functional; how it was run: as §1
Rattus norvegicus [9] = test: Delta BP refers to oral hypotensive activity of compound which is evaluated at 4 hr and 24 hr in restrained, normotensive conscious rats at a dose of 50 mg/kg; -22/-25; format: functional; how it was run: as §1
Rattus norvegicus [10] = test: Delta BP refers to oral hypotensive activity of compound which is evaluated at 4 hr and 24 hr in restrained, normotensive conscious rats at a dose of 50 mg/kg; -16/3; format: functional; settings: dose 15 mg/kg, in the assay text read “dose of 15 mg/kg” for “dose of 50 mg/kg”; how it was run: as §1
Rattus norvegicus [11] = test: Delta BP refers to oral hypotensive activity of compound which is evaluated at 4 hr and 24 hr in restrained, normotensive conscious rats at a dose of 50 mg/kg; 3/2; format: functional; how it was run: as §1
Rattus norvegicus [12] = test: Delta BP refers to oral hypotensive activity of compound which is evaluated at 4 hr and 24 hr in restrained, normotensive conscious rats at a dose of 50 mg/kg; -19/-21; format: functional; how it was run: as §1
Rattus norvegicus [13] = test: Delta BP refers to oral hypotensive activity of compound which is evaluated at 4 hr and 24 hr in restrained, normotensive conscious rats at a dose of 50 mg/kg; -20/-5; format: functional; how it was run: as §1
Rattus norvegicus [14] = test: Delta BP refers to oral hypotensive activity of compound which is evaluated at 4 hr and 24 hr in restrained, normotensive conscious rats at a dose of 50 mg/kg; -16/-14; format: functional; how it was run: as §1

With `COc1cc2c(cc1OC)C(C)(CCN1CCN(c3cccc(Cl)c3)CC1)OCC2` (centres undefined) as the compound, how does the Delta blood pressure (Rattus norvegicus [1]) read?
Its Delta blood pressure is “inactive”.

`COc1cc2c(cc1OC)C(CN1CCN(c3ccccc3OC)CC1)OCC2` (centres undefined) was tested. Which Delta blood pressure (Rattus norvegicus [2]) did it give?
Its Delta blood pressure is -15 mmHg.

With `COc1cc2c(cc1OC)C(C)(CCCN1CCN(c3ccc(Cl)cc3)CC1)OCC2` (centres undefined) as the compound, how does the Delta blood pressure (Rattus norvegicus [3]) read?
Its Delta blood pressure is -8 mmHg.

With `COc1cc2c(cc1OC)C(CN1CCN(c3ccccn3)CC1)OCC2` (centres undefined) as the compound, how does the Delta blood pressure (Rattus norvegicus [1]) read?
Its Delta blood pressure is “inactive”.

Which Delta blood pressure (Rattus norvegicus [1]) does the source give for `COc1cc2c(cc1OC)C(CCN1CCN(c3ccccc3)CC1)OC(C)(C)C2` (centres undefined) here?
The Delta blood pressure was “inactive”.

`COc1cc2c(cc1OC)C(C)(CCN1CCN(c3ccc(F)cc3)CC1)OCC2` (centres undefined) was tested. Which Delta blood pressure (Rattus norvegicus [4]) did it give?
The Delta blood pressure was -16 mmHg.

With `COc1cc2c(cc1OC)C(CCCN1CCN(c3ccccc3C)CC1)(c1ccc(F)cc1)OCC2` (centres undefined) as the compound, how does the Delta blood pressure (Rattus norvegicus [1]) read?
Its Delta blood pressure is “inactive”.

How did the Delta blood pressure (Rattus norvegicus [5]) turn out when `COc1cc2c(cc1OC)C(C)(C)COC2CCN1CCN(c2cccc(Cl)c2)CC1` (centres undefined) was run?
Its Delta blood pressure is -4 mmHg.

How did the Delta blood pressure (Rattus norvegicus [1]) turn out when `COc1cc2c(cc1OC)C(C)(C)COC2CCN1CCN(c2ccc(F)cc2)CC1` (centres undefined) was run?
The Delta blood pressure was “inactive”.

For `COc1cc2c(cc1OC)C(CCN1CCN(c3cccc(C(F)(F)F)c3)CC1)OCC2` (centres undefined), which Delta blood pressure (Rattus norvegicus [6]) is on record?
The Delta blood pressure was -2 mmHg.

For `COc1cc2c(cc1OC)C(C)(CCCN1CCN(c3ccccc3C)CC1)OCC2` (centres undefined), which Delta blood pressure (Rattus norvegicus [7]) is on record?
Its Delta blood pressure is -26 mmHg.

And the Delta blood pressure (Rattus norvegicus [8])?
Its Delta blood pressure is -24 mmHg.

How did the Delta blood pressure (Rattus norvegicus [1]) turn out when `COc1cc2c(cc1OC)C(CCCN1CCN(c3cccc(Cl)c3)CC1)(c1ccc(F)cc1)OCC2` (centres undefined) was run?
Its Delta blood pressure is “inactive”.

`COc1cc2c(cc1OC)C(CCCN1CCN(c3ccc(F)cc3)CC1)(c1ccc(F)cc1)OCC2` (centres undefined) was tested. Which Delta blood pressure (Rattus norvegicus [9]) did it give?
The Delta blood pressure was -22 mmHg.

What about the Delta blood pressure (Rattus norvegicus [10]) of the same compound?
Its Delta blood pressure is -16 mmHg.

With `COc1cc2c(cc1OC)C(C)(CCN1CCN(c3cccc(C(F)(F)F)c3)CC1)OCC2` (centres undefined) as the compound, how does the Delta blood pressure (Rattus norvegicus [1]) read?
The Delta blood pressure was “inactive”.

Which Delta blood pressure (Rattus norvegicus [11]) does the source give for `COc1cc2c(cc1OC)C(CCN1CCN(c3ccccc3Cl)CC1)OCC2` (centres undefined) here?
Its Delta blood pressure is 3 mmHg.

With `COc1cc2c(cc1OC)C(CCN1CCN(c3ccc(Cl)cc3)CC1)OCC2` (centres undefined) as the compound, how does the Delta blood pressure (Rattus norvegicus [12]) read?
The Delta blood pressure was -19 mmHg.

For `COc1cc2c(cc1OC)C(C)(CCCN1CCN(c3ccccc3Cl)CC1)OCC2` (centres undefined), which Delta blood pressure (Rattus norvegicus [1]) is on record?
The Delta blood pressure was “inactive”.

How did the Delta blood pressure (Rattus norvegicus [1]) turn out when `COc1cc2c(cc1OC)C(C)(CCCN1CCN(c3cccc(Cl)c3)CC1)OCC2` (centres undefined) was run?
Its Delta blood pressure is “inactive”.

How did the Delta blood pressure (Rattus norvegicus [1]) turn out when `COc1cc2c(cc1OC)C(C)(C)COC2CCN1CCN(c2ccccc2Cl)CC1` (centres undefined) was run?
Its Delta blood pressure is “inactive”.

`COc1cc2c(cc1OC)C(CCN1CCN(c3ccc(F)cc3)CC1)OC(C)(C)C2` (centres undefined) was tested. Which Delta blood pressure (Rattus norvegicus [4]) did it give?
Its Delta blood pressure is -16 mmHg.

With `COc1cc2c(cc1OC)C(CN1CCN(c3ccccc3)CC1)OCC2` (centres undefined) as the compound, how does the Delta blood pressure (Rattus norvegicus [13]) read?
Its Delta blood pressure is -20 mmHg.

With `COc1cc2c(cc1OC)C(C)(CCN1CCN(c3ccccn3)CC1)OCC2` (centres undefined) as the compound, how does the Delta blood pressure (Rattus norvegicus [1]) read?
Its Delta blood pressure is “inactive”.

For `COc1cc2c(cc1OC)C(C)(CCCN1CCN(c3ccccc3OC)CC1)OCC2` (centres undefined), which Delta blood pressure (Rattus norvegicus [1]) is on record?
The Delta blood pressure was “inactive”.

With `COc1cc2c(cc1OC)C(CN1CCN(c3cccc(Cl)c3)CC1)OCC2` (centres undefined) as the compound, how does the Delta blood pressure (Rattus norvegicus [1]) read?
The Delta blood pressure was “inactive”.

For `COc1cc2c(cc1OC)C(CCN1CCN(c3cccc(Cl)c3)CC1)OC(C)(C)C2` (centres undefined), which Delta blood pressure (Rattus norvegicus [1]) is on record?
Its Delta blood pressure is “inactive”.

With `COc1cc2c(cc1OC)C(C)(C)COC2CCN1CCN(c2ccccc2)CC1` (centres undefined) as the compound, how does the Delta blood pressure (Rattus norvegicus [14]) read?
The Delta blood pressure was -16 mmHg.

`COc1cc2c(cc1OC)C(CCN1CCN(c3ccccn3)CC1)OC(C)(C)C2` (centres undefined) was tested. Which Delta blood pressure (Rattus norvegicus [1]) did it give?
Its Delta blood pressure is “inactive”.
